Source: ChEMBL document CHEMBL1649230, “Aryl rhodanines specifically inhibit staphylococcal and enterococcal biofilm formation” (Antimicrob Agents Chemother, 2009)
Active and inactive are the calls of the source. The calls are words filed in the database; no cut-off is given here.

Columns and labels:
Staphylococcus aureus [1] = experiment: Antimicrobial activity against community acquired methicillin-resistant Staphylococcus aureus isolate 24102 assessed as inhibition of bacterial biofilm after 18 hrs by broth microdilution method; format: functional
How it was run: (§1)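 Biofilm MBIC on tissue culture-treated polystyrene 96-well plates. Twofold dilutions, 0.2 to 100 μM final, with 2% DMSO final. Inoculum was an overnight culture diluted 1:100 (~5 × 10^6 cells/well) in 0.5× TSB plus 1% glucose, grown 18 h at 37°C. Wells washed, heat-fixed 60°C 60 min, stained with 0.06% crystal violet, OD600 read. MBIC is the lowest concentration giving ≥80% inhibition versus untreated; geometric mean of ≥3 experiments.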

Staphylococcus aureus [2] = experiment: Antimicrobial activity against community acquired methicillin-resistant Staphylococcus aureus isolate 33548 assessed as inhibition of bacterial biofilm after 18 hrs by broth microdilution method; format: functional; how it was run: as §1
Staphylococcus aureus [3] = experiment: Antimicrobial activity against community acquired methicillin-resistant Staphylococcus aureus isolate 35392 assessed as inhibition of bacterial biofilm after 18 hrs by broth microdilution method; format: functional; how it was run: as §1
Staphylococcus aureus [4] = experiment: Antimicrobial activity against Staphylococcus aureus ATCC 35556 assessed as inhibition of primary adhesion of bacterial biofilm to silicone disk surface under static condition at 4 times MBIC after 30 mins by fluorescence emission using BaclLight Live Dead stain; format: functional, organism-based
How it was run: (§2)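 Mid-log S. aureus ATCC 35556 (OD600 0.5) grown in TSB at 37°C, washed, resuspended in PBS. Compound added (0× to 8× MBIC, 2% DMSO). Suspension placed on tissue culture-treated polystyrene or PVC 96-well plates (eight wells per level) or silicone disks in 24-well plates (three wells). Incubated 30 min at 37°C, then washed. BacLight Live/Dead fluorescence read (ex 485, em 530 nm). Result given as fraction adherent versus untreated.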

Staphylococcus aureus [5] = experiment: Antimicrobial activity against community acquired methicillin-resistant Staphylococcus aureus isolate 43349 assessed as inhibition of bacterial biofilm after 18 hrs by broth microdilution method; format: functional; how it was run: as §1
Staphylococcus aureus [6] = experiment: Antimicrobial activity against Staphylococcus aureus ATCC 35556 assessed as effect on protein synthesis at 30 ug/ml; format: functional, organism-based
Staphylococcus aureus [7] = experiment: Antimicrobial activity against Staphylococcus aureus ATCC 35556 assessed as inhibition of primary adhesion of bacterial biofilm to polystyrene surface under static condition pretreated with compound MBIC for 30 mins measured after 30 mins by fluorescence emission using BaclLight Live Dead stain; format: functional
How it was run: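 PBS suspension of mid-log S. aureus ATCC 35556 exposed to compound in tubes for 30 min at 37°C. Cells centrifuged to remove free compound and resuspended in PBS at the original density. They were then placed on tissue culture-treated polystyrene for 30 min at 37°C. Wells washed, BacLight Live/Dead fluorescence read (ex 485, em 530 nm). Fraction adherent calculated versus untreated.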

Staphylococcus aureus [8] = experiment: Antimicrobial activity against Staphylococcus aureus ATCC 35556 assessed as inhibition of primary adhesion of bacterial biofilm to silicone disk at MBIC after 30 mins by fluorescence emission using BaclLight Live Dead stain
Staphylococcus aureus [9] = experiment: Antimicrobial activity against Staphylococcus aureus ATCC 35556 on medical grade silicone disk assessed as inhibition of bacterial biofilm after 18 hrs by broth microdilution method; format: functional, organism-based
Staphylococcus aureus [10] = experiment: Antimicrobial activity against Staphylococcus aureus ATCC 35556 assessed as inhibition of primary adhesion of bacterial biofilm to PVC surface under static condition at MBIC after 30 mins by fluorescence emission using BaclLight Live Dead stain; format: functional, organism-based; how it was run: as §2
Staphylococcus aureus [11] = experiment: Effect on PNAG synthesis in Staphylococcus aureus ATCC 35556 by dot blot Western analysis; format: functional, organism-based
How it was run: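 PNAG extracts were made from S. aureus ATCC 35556 grown with compound at 0× to 8× MBIC. Extracts were serially diluted 1:4, spotted onto nitrocellulose and probed with WGA-HRP, detected by chemiluminescent substrate on film. A PNAG-defective Δica::Tc strain extract served as the specificity control.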

Enterococcus faecalis [12] = experiment: Antimicrobial activity against vancomycin-resistant Enterococcus faecalis isolate F217 assessed as inhibition of bacterial biofilm after 18 hrs by broth microdilution method; format: functional; how it was run: as §1
Staphylococcus aureus [13] = experiment: Antimicrobial activity against Staphylococcus aureus ATCC 35556 assessed as inhibition of primary adhesion of bacterial biofilm to silicone disk under static condition at MBIC after 30 mins by fluorescence emission using BaclLight Live Dead stain; format: functional, organism-based; how it was run: as §2
Staphylococcus aureus [14] = experiment: Antimicrobial activity against Staphylococcus aureus ATCC 35556 assessed as inhibition of primary adhesion of bacterial biofilm to polystyrene surface under static condition at 0.5 times MBIC after 30 mins by fluorescence emission using BaclLight Live Dead stain; format: functional, organism-based; how it was run: as §2
Enterococcus faecalis [15] = experiment: Antimicrobial activity against vancomycin-resistant Enterococcus faecalis isolate F317 on medical grade silicone disk assessed as inhibition of bacterial biofilm after 18 hrs by broth microdilution method; format: functional
How it was run: (§3)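 Medical-grade silicone disks glued to 24-well plate bottoms. Compound added to a 1:100 overnight-culture inoculum (0.5× TSB, 1% glucose) at 2% DMSO final; ≥3 wells each, ~18 h at 37°C. Washed with water, heat-fixed 60°C 60 min, stained with 0.06% crystal violet, eluted with 30% acetic acid, OD600 read. Repeated ≥3 times.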

Staphylococcus aureus [16] = experiment: Antimicrobial activity against Staphylococcus aureus ATCC 35556 assessed as inhibition of bacterial biofilm formation at 4 times MBIC measured after 4 hrs; format: functional, organism-based
Staphylococcus aureus [17] = experiment: Antimicrobial activity against Staphylococcus aureus ATCC 35556 assessed as inhibition of primary adhesion of bacterial biofilm to silicone disk surface under shaking condition at 4 times MBIC after 30 mins by fluorescence emission using BaclLight Live Dead stain; format: functional, organism-based
Enterococcus faecalis [18] = experiment: Antimicrobial activity against vancomycin-resistant Enterococcus faecalis isolate F177 on medical grade silicone disk assessed as inhibition of bacterial biofilm after 18 hrs by broth microdilution method; format: functional; how it was run: as §3
Staphylococcus aureus [19] = experiment: Antimicrobial activity against Staphylococcus aureus ATCC 35556 assessed as inhibition of primary adhesion of bacterial biofilm to polystyrene surface under static condition at MBIC after 30 mins by fluorescence emission using BaclLight Live Dead stain; format: functional, organism-based; how it was run: as §2
Staphylococcus aureus [20] = experiment: Inhibition of […] of Staphylococcus aureus ATCC 35556 assessed as level of beta-galactosidase activity at 8 times MBIC by Miller assay; format: functional, organism-based
How it was run: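 Stationary-phase autolysis used ATCC 35556 carrying pAJ22, inoculated 1:100 from overnight culture into TSB with 6 μg chloramphenicol/ml and varying compound. Cultures were shaken at 250 rpm, 37°C, for 96 h, sampling OD600 and cell-free supernatants over time. Released β-galactosidase in supernatants was assayed with o-nitrophenyl-β-d-galactopyranoside and reported in Miller units.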

Staphylococcus aureus [21] = experiment: Antimicrobial activity against Staphylococcus aureus ATCC 35556 assessed as effect on protein synthesis at 15 ug/ml; format: functional, organism-based
Staphylococcus aureus [22] = experiment: Antimicrobial activity against Staphylococcus aureus ATCC 35556 assessed as inhibition of planktonic cell growth at 8 times MBIC; format: functional, organism-based
Enterococcus faecalis [23] = experiment: Antimicrobial activity against vancomycin-resistant Enterococcus faecalis isolate F217 on medical grade silicone disk assessed as inhibition of bacterial biofilm after 18 hrs by broth microdilution method; format: functional; how it was run: as §3
[24] = system: Staphylococcus epidermidis; experiment: Antimicrobial activity against methicillin-resistant Staphylococcus epidermidis GTC 18972 assessed as inhibition of bacterial biofilm after 18 hrs by broth microdilution method; format: functional; how it was run: as §1
Enterococcus faecalis [25] = experiment: Antimicrobial activity against vancomycin-resistant Enterococcus faecalis isolate F177 assessed as inhibition of bacterial biofilm after 18 hrs by broth microdilution method; format: functional; how it was run: as §1

C=CCOc1cc(/C=C2\SC(=S)N(c3ccc(F)cc3)C2=O)ccc1O
MBIC (Staphylococcus aureus [1]): 100 µM | MBIC (Staphylococcus aureus [2]): 31.5 µM | MBIC (Staphylococcus aureus [3]): 39.7 µM

CCOc1cc(/C=C2\SC(=S)N(c3ccc(F)cc3)C2=O)ccc1O
inhibition (Staphylococcus aureus [4]): Active | MBIC (Staphylococcus aureus [5]): 35.4 µM | inhibition (Staphylococcus aureus [6]): inactive | inhibition (INH) (Staphylococcus aureus [7]): >=80% | inhibition (Staphylococcus aureus [8]): Active | Activity (Staphylococcus aureus [9]): Dose-dependent effect | inhibition (Staphylococcus aureus [10]): Active | inhibition (Staphylococcus aureus [11]): inactive | MBIC (Enterococcus faecalis [12]): 12.5 µM | inhibition (Staphylococcus aureus [13]): Active | inhibition (Staphylococcus aureus [14]): Active | MBIC90 (Enterococcus faecalis [15]): >=100 uM | inhibition (Staphylococcus aureus [16]): Active | inhibition (Staphylococcus aureus [17]): Active | MBIC90 (Enterococcus faecalis [18]): >=100 uM | inhibition (Staphylococcus aureus [19]): Active | inhibition (Staphylococcus aureus [20]): inactive | inhibition (Staphylococcus aureus [21]): inactive | inhibition (Staphylococcus aureus [22]): inactive | MBIC90 (Enterococcus faecalis [23]): >=100 uM | MBIC [24]: 21 µM

CCOc1cc(/C=C2\SC(=S)N(c3cccc(F)c3)C2=O)ccc1O
MBIC (Staphylococcus aureus [2]): 35.4 µM | MBIC (Enterococcus faecalis [12]): 29.7 µM | MBIC90 (Enterococcus faecalis [15]): >=100 uM | MBIC90 (Enterococcus faecalis [18]): >=100 uM | MBIC90 (Enterococcus faecalis [23]): >=100 uM

CCOc1cc(/C=C2\SC(=S)N(c3cccnc3)C2=O)ccc1O
inhibition (Staphylococcus aureus [4]): Active | inhibition (Staphylococcus aureus [6]): inactive | inhibition (INH) (Staphylococcus aureus [7]): >=80% | MBIC (Staphylococcus aureus [1]): 19.8 µM | inhibition (Staphylococcus aureus [10]): Active | MBIC (Enterococcus faecalis [25]): 19.8 µM | inhibition (Staphylococcus aureus [13]): Active | inhibition (Staphylococcus aureus [14]): Active | MBIC (Staphylococcus aureus [3]): 25 µM | inhibition (Staphylococcus aureus [19]): Active | inhibition (Staphylococcus aureus [21]): inactive
